From PubChem
Hits are enriched below; roughly 1.3% of the tested compounds scored in any of these assays.
Rpn11 block: Rpn11 (PSMD14) deubiquitinase inhibitors, primary screen, biochemical, fluorescence polarization, uHTS; 26S proteasome non-ATPase regulatory subunit 14 (Homo sapiens), O00487; hit rate 0.59% among 360,000; human 26S proteasome, Ub4-pepOG fluorescence polarization; 20S core pre-blocked with epoxomicin; inhibition, % at 20 µM;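 active means inhibition at 20 µM, scaled to each plate's controls, above about 33%, limit read from the data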
Target sequence (O00487 whole entry, looked up): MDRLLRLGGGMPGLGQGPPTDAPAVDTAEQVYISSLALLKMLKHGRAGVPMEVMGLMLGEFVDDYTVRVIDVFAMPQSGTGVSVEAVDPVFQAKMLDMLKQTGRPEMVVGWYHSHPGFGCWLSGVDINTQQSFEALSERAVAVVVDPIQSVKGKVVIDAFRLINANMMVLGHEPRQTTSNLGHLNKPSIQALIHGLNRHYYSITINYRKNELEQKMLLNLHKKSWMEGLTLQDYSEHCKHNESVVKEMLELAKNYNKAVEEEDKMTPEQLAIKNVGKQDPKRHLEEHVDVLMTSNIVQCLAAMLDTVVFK
CSN inh: inhibitors of CSN-mediated cullin deneddylation, primary screen, biochemical, fluorescence polarization, uHTS. inhibition, % at 12.5 µM. AID 651999, 2013. Purified CSN, SCF-Nedd8-OG deneddylation. COP9 signalosome complex subunit 5 (Homo sapiens), Q92905. hit rate 0.38% among 360,000;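 active means pattern-corrected inhibition above about 35%, with an unprinted fluorescence ratio check between 0.5 and 1.5, limit read from the data, passing the limit was not always enough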
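Assay system: HEK293T-derived human Csn5 enzyme; quantity: 0.24 nM enzyme; medium: Tris/NaCl/DTT buffer, pH 7.5; also added: substrate SCFSkp2-Nedd8OG, 10 nM; doses: 12.5 µM compound; schedule: 90 min reaction at room temperature; signal: FP; read-out: % inhibition of substrate cleavage by Csn5; benchmarks: substrate-only high control, full reaction low control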
TPT1 inh: Candida albicans TPT1 enzyme inhibitors, primary screen, biochemical, fluorescence polarization. AID 1962, 2009. inhibition, % at 5 µM. tRNA 2'-phosphotransferase TPT1 (Candida albicans SC5314). recombinant caTPT1, FP RNA substrate dephosphorylation. hit rate 0.81% among 300,000;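 active means inhibition above the mean of all tested compounds plus 3 SD, set per screening campaign, cut at about 24% in these data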
Xi reactivation: activators of inactive X chromosome reactivation, primary screen, imaging, XiGFP fibroblasts, GFP high-content imaging, set 2; XiGFP mouse fibroblasts, % GFP-positive cells imaging, 3 d; cells co-treated with 5-aza-dC sensitizer; scaled so ellipticine positive control = 100%; activation, % at 7.58 µM; hit rate 0.055% among 360,000; AID 743238, 2013;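 active means mean normalized replicate activation at least 10% and every replicate at or above 10%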
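Assay system – SV40-immortalized XiGFP fibroblast cells, line 68-5-11 · Buffer or medium – DMEM supplemented with 5-aza-dC as sensitizing agent · Dosing – one concentration, pinned · Benchmarks – positive control ellipticine, 6 µM final · Times – 3 days compound exposure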
aDG glyco act: activators of alpha-DG glycosylation, primary screen, uHTS, Pro5-aDG cells, AlphaScreen; alpha-DG glycosylation AlphaScreen (IIH6); 0% Pro5, 100% B10-LARGE cell signal; hit rate 0.22% among 360,000; AID 624168, 2012; activation, % at 10 µM;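 active means activation of at least 8% versus controls, or a plate z-score of at least 8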;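 further: Pro5 are CHO cells carrying HIG-tagged alpha-DG that lacks glycosylation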
HNF4A DNA FP: change in binding of human HNF4A to DNA, primary screen, biochemical, fluorescence polarization, FITC-DNA; hit rate 0.3% among 360,000; activity change, % at 10 µM; 1 h; Hepatocyte nuclear factor 4-alpha (Homo sapiens), P41235; AID 1224865, 2016; in the data active means activity change above about 30%, passing the limit was not always enough
TPT1 inh confirm: Candida albicans TPT1 inhibitors, confirmation, biochemical, fluorescence polarization, triplicate; shares compounds with TPT1 inh; recombinant caTPT1, RNase T1 coupled; inhibition, % at 5 µM; hit rate 74% among 2,400;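 active means inhibition above the primary screen limit, the mean inhibition of all tested compounds plus 3 SD, cut at about 25% in these data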
RNase T1 inh: RNase T1 inhibitors, counter-screen for TPT1 inhibitor project, biochemical, fluorescence polarization; RNase T1 cleavage, 1536-well; shares compounds with TPT1 inh; inhibition, % at 5 µM; hit rate 83% among 2,400; AID 2153, 2009;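 active means inhibition above the solvent-only control well mean plus 3 SD, limit set per screening run, cut at about 23% in these data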;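 further: inhibitors block cleavage so intact labeled substrate keeps polarization high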
Target sequence (P00651 whole entry, looked up): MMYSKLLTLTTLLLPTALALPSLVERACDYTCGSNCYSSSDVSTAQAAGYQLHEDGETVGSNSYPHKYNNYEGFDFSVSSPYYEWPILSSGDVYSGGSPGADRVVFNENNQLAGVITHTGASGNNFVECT
Rpn11 confirm: Rpn11 (PSMD14) deubiquitinase inhibitors, confirmation, biochemical, fluorescence polarization, single concentration | purified human 26S proteasome, Ub4-pepOG fluorescence polarization; proteasome pretreated with epoxomicin | inhibition, % at 20 µM | AID 602318, 2012 | shares compounds with Rpn11 block | hit rate 29% among 1,900
MMP-2 counter-1: MMP-2 enzyme inhibition, confirmation, counter-screen for RPN11 inhibitor project, biochemical, fluorescence, single concentration; AID 602330, 2012; hit rate 4% among 1,900; recombinant MMP-2, FRET peptide cleavage fluorescence; shares compounds with Rpn11 block; inhibition, % at 20 µM;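 further: human MMP-2 activated beforehand with APMA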
Thrombin FP: bovine thrombin protease inhibition, confirmation, counter-screen for Rpn11 inhibitor project, biochemical, fluorescence polarization, single concentration | shares compounds with Rpn11 block | bovine thrombin cleavage of Ub4-pepOG | inhibition, % at 20 µM | hit rate 13% among 1,900;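 active means mean inhibition at least 40% at 20 µM, or signal 3 deviations below plate average, so some actives read negative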
CSN5 deneddyl: Csn5 deneddylation inhibitors, confirmation, biochemical, fluorescence polarization, single concentration, SCF-Nedd8OG substrate. hit rate 62% among 540. Csn5 deneddylation of SCF-Nedd8OG, 90 min. shares compounds with CSN inh. AID 720654, 2013. inhibition, % at 16.6 µM; in the data active means inhibition above about 50%
MMP-2 counter-2: MMP-2 protease inhibition counter-screen, confirmation, counter-screen for CSN deneddylation inhibitor project, biochemical, fluorescence, single concentration. shares compounds with CSN inh. recombinant MMP-2, FRET substrate fluorescence, 60 min. inhibition, % at 16.6 µM. hit rate 33% among 540;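 active means corrected plate-normalized z-score of 5 or more, or -5 or less, or inhibition of 15% or more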
Thrombin counter: blocks bovine thrombin in a CSN deneddylation counter-screen | hit rate 49% among 540 | inhibition, % at 16.6 µM | shares compounds with CSN inh | bovine thrombin cleavage of Ub4-pepOG, fluorescence polarization;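 active means inhibition at or above a set limit, with a fluorescence interference ratio between 0.5 and a set maximum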
Numbers stand for hits; - = inactive; . = not tested or not shown; + = active, no number. Unless noted, no stated cut-off is given here; in the data, active means inhibition above about 40%; inactive means the rest.

SMILES	Rpn11 block	CSN inh	TPT1 inh	Xi reactivation	aDG glyco act	HNF4A DNA FP	TPT1 inh confirm	RNase T1 inh	CSN5 deneddyl	MMP-2 counter-2	Thrombin counter	others
O=C(O)c1ccc(N/N=C/C=C/c2ccc([N+](=O)[O-])o2)cc1	-	45	44	-	-	-	63	72	-	-	-
C[C@@H]1CN([C@@H](C)CO)C(=O)c2cc(NC(=O)C3CC3)ccc2O[C@H]1CN(C)Cc1ccccc1	.	.	.	-	.	.	.	.	.	.	.
O=C(N/N=C/c1cc(Br)cc(Cl)c1O)c1ccc2c(c1)OCO2	+	100	35	-	-	-	33	45	-	29	20	Rpn11 confirm=198;MMP-2 counter-1=-;Thrombin FP=-
C(=C\c1ccco1)/C1=NN(c2ccccc2)C(c2ccco2)C1 (stereo unspecified)	72	84	53	.	7.2	-	38	47	62	-	31	Rpn11 confirm=70;MMP-2 counter-1=-;Thrombin FP=55
CCOC(=O)C1CCCN(C2=NC(=O)/C(=C/c3ccc(N(C)C)cc3)S2)C1 (stereo unspecified)	.	114	128	-	-	-	130	126	171	-	-
COc1cc(/C=C2/C(=O)NN(c3ccc(Cl)cc3)C2=O)cc(Br)c1O	68	45	67	-	-	-	112	123	-	-	23	Rpn11 confirm=193;MMP-2 counter-1=-;Thrombin FP=79
CC(=O)Oc1ccc(C(=O)Nc2cccc(C(=O)NC(C)(C)C)c2)cc1	-	-	-	-	-	-	.	.	.	.	.
COc1cc(C2C(C#N)=C(N)Oc3cc(N(C)C)ccc32)cc2c1OCO2 (stereo unspecified)	.	36	100	.	-	-	98	99	86	-	20
COc1ccccc1-c1ccc(/C=C2\C=CC(=O)O2)o1	.	77	114	-	-	-	117	113	-	-	53
COc1ccc(CNC(=O)CN(C2CCCCC2)S(C)(=O)=O)cc1	-	-	-	-	-	-	.	.	.	.	.
COc1cccc(/C=C2\Oc3cc(OCC(=O)N4CCCC4)ccc3C2=O)c1OC	-	-	-	-	-	-	.	.	.	.	.
COc1cc(/C=c2/sc3nc(-c4ccccc4)c(-c4ccccc4)n3c2=O)cc(OC)c1OC	-	-	-	-	-	-	.	.	.	.	.
